Measured values: ChEMBL document CHEMBL1667809, “Synthesis and in vitro antibacterial activity of 7-(3-alkoxyimino-5-amino/methylaminopiperidin-1-yl)fluoroquinolone derivatives” (Bioorg Med Chem Lett, 2011)
In brackets after ≈: the same amount, converted by molar mass.

How the values were obtained:
Staphylococcus aureus [1] = test: Antibacterial activity against Staphylococcus aureus ATCC 25923 after 18 to 24 hrs by agar dilution method; format: functional
In short: (§1)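 Agar dilution on Petri dishes, each inoculated with 10⁴ cfu of the strain and incubated at 35 °C for 18–24 h. MIC read as the lowest compound concentration giving no visible growth on the plate.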

Klebsiella pneumoniae = test: Antibacterial activity against Klebsiella pneumoniae 10-1 after 18 to 24 hrs by agar dilution method; format: functional; in short: as §1
Escherichia coli [2] = test: Antibacterial activity against Escherichia coli ATCC 25922 after 18 to 24 hrs by agar dilution method; format: functional; in short: as §1
[3] = system: Staphylococcus epidermidis; test: Ratio of compound MIC to GMFX MIC for methicillin-resistant Staphylococcus epidermidis 10-5; format: functional
Staphylococcus aureus [4] = test: Ratio of compound MIC to GMFX MIC for methicillin-sensitive Staphylococcus aureus 10-04; format: functional
Staphylococcus aureus [5] = test: Ratio of compound MIC to LVFX MIC for methicillin-sensitive Staphylococcus aureus 10-04; format: functional
Pseudomonas aeruginosa [6] = test: Antibacterial activity against Pseudomonas aeruginosa ATCC 27853 after 18 to 24 hrs by agar dilution method; format: functional; in short: as §1
Staphylococcus aureus [7] = test: Antibacterial activity against methicillin-sensitive Staphylococcus aureus 10-04 after 18 to 24 hrs by agar dilution method; format: functional; in short: as §1
[8] = Cytotoxicity against african green monkey Vero cells after 24 hrs; format: cell-based; conditions: chlorocebus sabaeus
In short: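 Vero cells exposed to graded compound concentrations for 24 h, then viability assessed; CC₅₀ derived from the viability data.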

[9] = system: Staphylococcus epidermidis; test: Antibacterial activity against methicillin-sensitive Staphylococcus epidermidis 10-4 after 18 to 24 hrs by agar dilution method; format: functional; in short: as §1
[10] = system: Staphylococcus epidermidis; test: Ratio of compound MIC to LVFX MIC for methicillin-resistant Staphylococcus epidermidis 10-5; format: functional
[11] = system: Staphylococcus epidermidis; test: Antibacterial activity against methicillin-resistant Staphylococcus epidermidis 10-5 after 18 to 24 hrs by agar dilution method; format: functional
In short: (§2)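 Agar dilution on Petri dishes, each inoculated with 10⁴ cfu. Plates incubated at 35 °C for 18–24 h. MIC taken as the lowest test-compound concentration giving no visible growth on the plate. Reference drugs gemifloxacin, ciprofloxacin and levofloxacin run alongside for comparison.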

[12] = system: Staphylococcus epidermidis; test: Ratio of compound MIC to CPFX MIC for methicillin-resistant Staphylococcus epidermidis 10-5; format: functional
Streptococcus pneumoniae = test: Antibacterial activity against Streptococcus pneumoniae 1001 after 18 to 24 hrs by agar dilution method; format: functional; in short: as §1
Escherichia coli [13] = test: Antibacterial activity against Escherichia coli 10-02 after 18 to 24 hrs by agar dilution method; format: functional; in short: as §1
Pseudomonas aeruginosa [14] = test: Antibacterial activity against Pseudomonas aeruginosa 10-1 after 18 to 24 hrs by agar dilution method; format: functional; in short: as §1
Staphylococcus aureus [15] = test: Antibacterial activity against methicillin-resistant Staphylococcus aureus 10-05 after 18 to 24 hrs by agar dilution method; format: functional; in short: as §2
Streptococcus pyogenes [16] = test: Antibacterial activity against Streptococcus hemolyticus 1002 after 18 to 24 hrs by agar dilution method; format: functional; in short: as §1
Staphylococcus aureus [17] = test: Ratio of compound MIC to CPFX MIC for methicillin-sensitive Staphylococcus aureus 10-04; format: functional
Streptococcus pyogenes [18] = test: Ratio of compound MIC to CPFX MIC for Streptococcus hemolyticus 1002; format: functional
Streptococcus pyogenes [19] = test: Ratio of compound MIC to GMFX MIC for Streptococcus hemolyticus 1002; format: functional
Streptococcus pyogenes [20] = test: Ratio of compound MIC to LVFX MIC for Streptococcus hemolyticus 1002; format: functional
Staphylococcus aureus [21] = test: Ratio of compound MIC to CPFX MIC for methicillin-resistant Staphylococcus aureus 10-05; format: functional
Staphylococcus aureus [22] = test: Ratio of compound MIC to LVFX MIC for methicillin-resistant Staphylococcus aureus 10-05; format: functional
Staphylococcus aureus [23] = test: Ratio of compound MIC to GMFX MIC for methicillin-resistant Staphylococcus aureus 10-05; format: functional

CCO/N=C1\CC(N)CN(c2c(F)cc3c(=O)c(C(=O)O)cn(C4CC4)c3c2F)C1 (stereo unspecified)
MIC (Staphylococcus aureus [1]): 0.25 µg/mL (≈ 0.595 µM)
MIC (Klebsiella pneumoniae): 64 µg/mL (≈ 152 µM)
MIC (Escherichia coli [2]): 0.25 µg/mL (≈ 0.595 µM)
Ratio [3]: 2
Ratio (Staphylococcus aureus [4]): 4
Ratio (Staphylococcus aureus [5]): 4
MIC (Pseudomonas aeruginosa [6]): 8 µg/mL (≈ 19 µM)
MIC (Staphylococcus aureus [7]): 0.5 µg/mL (≈ 1.19 µM)
CC50 at 24 h [8]: 1.32 mM
MIC [9]: 0.5 µg/mL (≈ 1.19 µM)
Ratio [10]: 2
MIC [11]: 4 µg/mL (≈ 9.51 µM)
Ratio [12]: 4
MIC (Streptococcus pneumoniae): 0.25 µg/mL (≈ 0.595 µM)
MIC (Escherichia coli [13]): 0.25 µg/mL (≈ 0.595 µM)
MIC (Pseudomonas aeruginosa [14]): > 128 µg/mL
MIC (Staphylococcus aureus [15]): 4 µg/mL (≈ 9.51 µM)
MIC (Streptococcus pyogenes [16]): 64 µg/mL (≈ 152 µM)
Ratio (Staphylococcus aureus [17]): 4

CCO/N=C1\CC(N)CN(c2c(F)cc3c(=O)c(C(=O)O)cn4c3c2OC[C@@H]4C)C1 (stereo partly specified)
MIC (Staphylococcus aureus [1]): 0.25 µg/mL (≈ 0.597 µM)
MIC (Klebsiella pneumoniae): 64 µg/mL (≈ 153 µM)
MIC (Escherichia coli [2]): 0.25 µg/mL (≈ 0.597 µM)
Ratio [3]: 4
Ratio (Staphylococcus aureus [4]): 4
Ratio (Staphylococcus aureus [5]): 4
MIC (Pseudomonas aeruginosa [6]): 8 µg/mL (≈ 19.1 µM)
MIC (Staphylococcus aureus [7]): 0.5 µg/mL (≈ 1.19 µM)
CC50 at 24 h [8]: 1.24 mM
MIC [9]: 0.5 µg/mL (≈ 1.19 µM)
Ratio [10]: 4
MIC [11]: 2 µg/mL (≈ 4.78 µM)
Ratio [12]: 8
MIC (Streptococcus pneumoniae): 0.25 µg/mL (≈ 0.597 µM)
MIC (Escherichia coli [13]): 0.25 µg/mL (≈ 0.597 µM)
MIC (Pseudomonas aeruginosa [14]): 32 µg/mL (≈ 76.5 µM)
MIC (Staphylococcus aureus [15]): 4 µg/mL (≈ 9.56 µM)
MIC (Streptococcus pyogenes [16]): 8 µg/mL (≈ 19.1 µM)
Ratio (Staphylococcus aureus [17]): 4

CO/N=C1\CC(N)CN(c2c(F)cc3c(=O)c(C(=O)O)cn(C4CC4)c3c2OC)C1 (stereo unspecified)
MIC (Staphylococcus aureus [1]): 0.25 µg/mL (≈ 0.597 µM)
MIC (Klebsiella pneumoniae): 64 µg/mL (≈ 153 µM)
MIC (Escherichia coli [2]): 0.25 µg/mL (≈ 0.597 µM)
Ratio [3]: 2
Ratio (Staphylococcus aureus [4]): 4
Ratio (Staphylococcus aureus [5]): 4
Ratio (Streptococcus pyogenes [18]): 2
MIC (Pseudomonas aeruginosa [6]): 4 µg/mL (≈ 9.56 µM)
MIC (Staphylococcus aureus [7]): 0.5 µg/mL (≈ 1.19 µM)
CC50 at 24 h [8]: 0.885 mM
MIC [9]: 2 µg/mL (≈ 4.78 µM)
Ratio [10]: 2
MIC [11]: 4 µg/mL (≈ 9.56 µM)
Ratio [12]: 4
MIC (Streptococcus pneumoniae): 0.25 µg/mL (≈ 0.597 µM)
MIC (Escherichia coli [13]): 0.25 µg/mL (≈ 0.597 µM)
Ratio (Streptococcus pyogenes [19]): 2
MIC (Pseudomonas aeruginosa [14]): 4 µg/mL (≈ 9.56 µM)
MIC (Staphylococcus aureus [15]): 4 µg/mL (≈ 9.56 µM)
MIC (Streptococcus pyogenes [16]): 4 µg/mL (≈ 9.56 µM)
Ratio (Streptococcus pyogenes [20]): 2
Ratio (Staphylococcus aureus [17]): 4

CNC1C/C(=N\OC)CN(c2c(F)cc3c(=O)c(C(=O)O)cn(C4CC4)c3c2OC)C1 (stereo unspecified)
MIC (Staphylococcus aureus [1]): 0.5 µg/mL (≈ 1.16 µM)
MIC (Klebsiella pneumoniae): 128 µg/mL (≈ 296 µM)
MIC (Escherichia coli [2]): 0.25 µg/mL (≈ 0.578 µM)
Ratio [3]: 2
Ratio (Staphylococcus aureus [4]): 4
Ratio (Staphylococcus aureus [5]): 4
MIC (Pseudomonas aeruginosa [6]): 64 µg/mL (≈ 148 µM)
MIC (Staphylococcus aureus [7]): 0.5 µg/mL (≈ 1.16 µM)
CC50 at 24 h [8]: 1.09 mM
MIC [9]: 1 µg/mL (≈ 2.31 µM)
Ratio [10]: 2
MIC [11]: 4 µg/mL (≈ 9.25 µM)
Ratio [12]: 4
MIC (Streptococcus pneumoniae): 0.5 µg/mL (≈ 1.16 µM)
MIC (Escherichia coli [13]): 0.25 µg/mL (≈ 0.578 µM)
MIC (Pseudomonas aeruginosa [14]): 128 µg/mL (≈ 296 µM)
MIC (Staphylococcus aureus [15]): 2 µg/mL (≈ 4.62 µM)
MIC (Streptococcus pyogenes [16]): 8 µg/mL (≈ 18.5 µM)
Ratio (Staphylococcus aureus [17]): 4

CCO/N=C1\CC(N)CN(c2c(F)cc3c(=O)c(C(=O)O)cn(C4CC4)c3c2OC)C1 (stereo unspecified)
MIC (Staphylococcus aureus [1]): 0.25 µg/mL (≈ 0.578 µM)
MIC (Klebsiella pneumoniae): 128 µg/mL (≈ 296 µM)
MIC (Escherichia coli [2]): 0.25 µg/mL (≈ 0.578 µM)
Ratio [3]: 4
Ratio (Staphylococcus aureus [4]): 16
Ratio (Staphylococcus aureus [5]): 16
MIC (Pseudomonas aeruginosa [6]): 8 µg/mL (≈ 18.5 µM)
MIC (Staphylococcus aureus [7]): 0.125 µg/mL (≈ 0.289 µM)
CC50 at 24 h [8]: 0.879 mM
Ratio (Staphylococcus aureus [21]): 2
MIC [9]: 1 µg/mL (≈ 2.31 µM)
Ratio (Staphylococcus aureus [22]): 2
Ratio [10]: 4
MIC [11]: 2 µg/mL (≈ 4.62 µM)
Ratio [12]: 8
MIC (Streptococcus pneumoniae): 0.125 µg/mL (≈ 0.289 µM)
MIC (Escherichia coli [13]): 0.25 µg/mL (≈ 0.578 µM)
MIC (Pseudomonas aeruginosa [14]): > 128 µg/mL
MIC (Staphylococcus aureus [15]): 2 µg/mL (≈ 4.62 µM)
MIC (Streptococcus pyogenes [16]): 8 µg/mL (≈ 18.5 µM)
Ratio (Staphylococcus aureus [23]): 2
Ratio (Staphylococcus aureus [17]): 16
